Assay results taken from ChEMBL document CHEMBL1139831, “The influence of modifications in imide fragment structure on 5-HT(1A) and 5-HT(7) receptor affinity and in vivo pharmacological properties of some new 1-(m-trifluoromethylphenyl)piperazines” (Bioorg Med Chem, 2007).
pKi: −log10 of the molar value.

Experiments:
Rattus norvegicus [1] = assay: Effect on lower lip retraction in Wistar rat at 5 mg/kg; assay type: functional
Summary of the method: (§1)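 Male Wistar rats (290–310 g) dosed ip in 1% Tween 80 (2 ml/kg), caged singly; lower lip retraction scored 15, 30 and 45 min after dosing as 0 (incisors not visible), 0.5 (partly) or 1 (completely visible), totals up to 3 per rat. n = 6 per group; one-way ANOVA followed by Dunnett's test.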

Rattus norvegicus [2] = assay: Effect on lower lip retraction in Wistar rat at 10 mg/kg; assay type: functional; summary of the method: as §1
Rattus norvegicus [3] = assay: Effect on lower lip retraction in Wistar rat at 20 mg/kg; assay type: functional; summary of the method: as §1
Rattus norvegicus [4] = assay: Effect on 8-OH-DPAT-induced lower lip retraction in Wistar rat at 5 mg/kg; assay type: functional
Rattus norvegicus [5] = assay: Effect on 8-OH-DPAT-induced lower lip retraction in Wistar rat at 10 mg/kg; assay type: functional
Rattus norvegicus [6] = assay: Effect on 8-OH-DPAT-induced lower lip retraction in Wistar rat at 20 mg/kg; assay type: functional
[7] = biological target: T1, 5-hydroxytryptamine receptor 1A (Rattus norvegicus, UniProt P19327); assay: Displacement of [3H]8-OH-DPAT from 5HT1A in rat hippocampal membranes; assay type: cell membranes, Hippocampus, Membrane
T1 sequence (P19327 whole entry): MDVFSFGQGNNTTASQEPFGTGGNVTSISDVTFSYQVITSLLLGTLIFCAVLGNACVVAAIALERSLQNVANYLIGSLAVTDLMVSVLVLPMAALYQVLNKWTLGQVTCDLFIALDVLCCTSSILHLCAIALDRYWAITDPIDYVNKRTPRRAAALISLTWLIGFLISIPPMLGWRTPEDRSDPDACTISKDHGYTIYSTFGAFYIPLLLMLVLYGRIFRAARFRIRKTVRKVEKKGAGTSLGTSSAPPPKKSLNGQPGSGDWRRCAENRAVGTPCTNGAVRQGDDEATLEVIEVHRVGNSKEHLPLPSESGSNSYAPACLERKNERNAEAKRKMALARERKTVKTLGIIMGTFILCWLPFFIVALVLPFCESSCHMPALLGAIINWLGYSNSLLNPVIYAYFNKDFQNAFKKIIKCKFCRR
Summary of the method: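 Rat hippocampal membranes, [3H]-8-OH-DPAT as radioligand, 5-HT defining nonspecific binding. 7–9 drug concentrations run in triplicate, at least three separate experiments. Filtration through GF/B filters with three ice-cold buffer washes, scintillation counting. Ki from non-linear regression of binding isotherms via Cheng-Prusoff equation.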

D(2) dopamine receptor = D(2) dopamine receptor (Rattus norvegicus, UniProt P61169); assay: Displacement of [3H]spiperone from dopamine D2 receptor in rat striatal membranes; assay type: cell membranes, Membrane
Sequence of D(2) dopamine receptor (P61169 whole entry): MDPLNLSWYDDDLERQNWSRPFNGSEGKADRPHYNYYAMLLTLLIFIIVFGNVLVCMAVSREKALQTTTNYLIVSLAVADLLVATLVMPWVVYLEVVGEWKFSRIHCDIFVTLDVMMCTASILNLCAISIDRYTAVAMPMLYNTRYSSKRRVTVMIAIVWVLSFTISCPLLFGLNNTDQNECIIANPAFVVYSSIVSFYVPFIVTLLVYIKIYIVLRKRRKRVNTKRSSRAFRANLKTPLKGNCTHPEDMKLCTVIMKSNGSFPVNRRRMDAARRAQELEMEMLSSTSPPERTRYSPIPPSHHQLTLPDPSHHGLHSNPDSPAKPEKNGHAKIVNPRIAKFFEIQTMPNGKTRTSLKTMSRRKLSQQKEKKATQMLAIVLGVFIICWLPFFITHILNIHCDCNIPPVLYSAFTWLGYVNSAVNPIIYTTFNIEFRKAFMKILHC
Summary of the method: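 Competition binding on rat striatal membranes using [3H]-spiperone, butaclamol for nonspecific binding; filtration through GF/B filters and scintillation counting. Run at two compound concentrations, each in triplicate, and affinity expressed as estimated Ki.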

[8] = Displacement of [3H]prazosin from adrenergic alpha1 receptor in rat cortical membranes; assay type: cell membranes, Membrane
Summary of the method: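 Rat cortical membranes with [3H]-prazosin; phentolamine defines nonspecific binding. 7–9 drug concentrations in triplicate, at least three separate experiments; stopped by GF/B filtration with three ice-cold buffer washes, bound radioactivity by liquid scintillation counting; Ki from non-linear regression and Cheng-Prusoff equation.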

[9] = biological target: 5-hydroxytryptamine receptor 7 (Homo sapiens, UniProt P34969); assay: Displacement of [3H]5-CT from human 5HT7 expressed in HEK293 cells; assay type: cell-based
Sequence of 5-hydroxytryptamine receptor 7 (P34969 whole entry): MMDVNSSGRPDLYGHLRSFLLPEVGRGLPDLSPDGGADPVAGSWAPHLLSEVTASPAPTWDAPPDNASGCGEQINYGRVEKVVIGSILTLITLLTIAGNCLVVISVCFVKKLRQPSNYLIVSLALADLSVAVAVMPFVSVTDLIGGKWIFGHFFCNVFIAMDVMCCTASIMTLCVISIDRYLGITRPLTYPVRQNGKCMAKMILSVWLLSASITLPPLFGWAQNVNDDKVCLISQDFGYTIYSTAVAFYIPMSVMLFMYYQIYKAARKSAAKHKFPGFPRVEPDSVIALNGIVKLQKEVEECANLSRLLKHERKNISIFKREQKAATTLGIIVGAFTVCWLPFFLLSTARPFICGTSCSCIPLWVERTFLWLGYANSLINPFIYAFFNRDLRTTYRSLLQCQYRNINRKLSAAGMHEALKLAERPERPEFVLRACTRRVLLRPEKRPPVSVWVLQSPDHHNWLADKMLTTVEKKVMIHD
Summary of the method: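 HEK293 cells stably transfected with human 5-HT7(b) cDNA; membranes (10 µg protein) incubated 1 h at 37 °C in 50 mM Tris-HCl pH 7.4 with 4 mM MgCl2, 0.1 mM pargyline, 0.1% ascorbic acid, 0.5 nM [3H]-5-CT and 7–9 test concentrations in triplicate; 10 µM 5-HT defines nonspecific binding. GF/B filtration, scintillation counting; Ki via Cheng-Prusoff from ≥3 experiments.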

Mus musculus [10] = species: Mus musculus; conditions: Swiss Albino, 5 mg/kg
Mus musculus [11] = species: Mus musculus; conditions: Swiss Albino, 2.5 mg/kg
Mus musculus [12] = species: Mus musculus; conditions: Swiss Albino, 5 mg/kg; remark: listed apart in the source
Mus musculus [13] = species: Mus musculus; conditions: Swiss Albino, 2.5 mg/kg; remark: listed apart in the source
Mus musculus [14] = species: Mus musculus; conditions: Swiss Albino, 5 mg/kg; remark: listed apart in the source
Mus musculus [15] = species: Mus musculus; conditions: Swiss Albino, 5 mg/kg; remark: listed apart in the source
Mus musculus [16] = species: Mus musculus; conditions: Swiss Albino, 5 mg/kg; remark: listed apart in the source
Mus musculus [17] = species: Mus musculus; conditions: Swiss Albino, 2.5 mg/kg; remark: listed apart in the source
Mus musculus [18] = species: Mus musculus; conditions: Swiss Albino, 5 mg/kg; remark: listed apart in the source
Mus musculus [19] = species: Mus musculus; conditions: Swiss Albino, 2.5 mg/kg; remark: listed apart in the source
Rattus norvegicus [20] = assay: Effect on lower lip retraction in Wistar rat at 2.5 mg/kg; assay type: functional; summary of the method: as §1
Rattus norvegicus [21] = assay: Effect on 8-OH-DPAT-induced lower lip retraction in Wistar rat at 2.5 mg/kg; assay type: functional
Mus musculus [22] = species: Mus musculus; conditions: Swiss Albino, 10 mg/kg
Mus musculus [23] = species: Mus musculus; conditions: Swiss Albino, 20 mg/kg
Mus musculus [24] = species: Mus musculus; conditions: Swiss Albino, 10 mg/kg; remark: listed apart in the source
Mus musculus [25] = species: Mus musculus; conditions: Swiss Albino, 20 mg/kg; remark: listed apart in the source
Mus musculus [26] = species: Mus musculus; conditions: Swiss Albino, 20 mg/kg; remark: listed apart in the source
Mus musculus [27] = species: Mus musculus; conditions: Swiss Albino, 10 mg/kg; remark: listed apart in the source
Mus musculus [28] = species: Mus musculus; conditions: Swiss Albino, 10 mg/kg; remark: listed apart in the source
Mus musculus [29] = species: Mus musculus; conditions: Swiss Albino, 20 mg/kg; remark: listed apart in the source
Mus musculus [30] = species: Mus musculus; conditions: Swiss Albino, 10 mg/kg; remark: listed apart in the source
Mus musculus [31] = species: Mus musculus; conditions: Swiss Albino, 20 mg/kg; remark: listed apart in the source
Mus musculus [32] = species: Mus musculus; conditions: Swiss Albino, 10 mg/kg; remark: listed apart in the source
Mus musculus [33] = species: Mus musculus; conditions: Swiss Albino, 10 mg/kg; remark: listed apart in the source
Mus musculus [34] = assay: Anxiolytic activity in Swiss Albino mouse assessed as number of punished crossings for 60 secs at 2.5 mg/kg administered 30 mins before the test by four-plate test; assay type: functional
Summary of the method: (§2)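 Male Albino Swiss mice (24–28 g), compound suspended in 1% aqueous Tween 80, given ip (10 ml/kg). Mouse placed in box with four metal floor plates, 15 s exploration, then floor electrified (120 V, 0.5 s) at each plate-to-plate crossing, no new shock for 3 s. Punished crossings counted over 60 s. n = 9-10/group; one-way ANOVA then Dunnett's test.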

Mus musculus [35] = assay: Anxiolytic activity in Swiss Albino mouse assessed as number of punished crossings for 60 secs at 5 mg/kg administered 30 mins before the test by four-plate test; assay type: functional
Summary of the method: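 Male Albino Swiss mice dosed ip (1% aqueous Tween 80, 10 ml/kg) 30 min beforehand. Opaque box floored with four metal plates; 15 s free exploration, then each plate-to-plate crossing triggers a 0.5 s, 120 V floor shock, with no new shock for 3 s if running continues. Punished crossings counted over 60 s; n = 9-10, ANOVA plus Dunnett's test.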

Mus musculus [36] = assay: Anxiolytic activity in Swiss Albino mouse assessed as number of punished crossings for 60 secs at 10 mg/kg administered 30 mins before the test by four-plate test; assay type: functional; summary of the method: as §2
Mus musculus [37] = assay: Antidepressant activity in Swiss Albino mouse assessed as immobility time during final 4 mins of 6 mins session at 5 mg/kg administered 30 mins before the test by forced-swimming test; assay type: functional
Summary of the method: (§3)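 Male Albino Swiss mice (24–28 g), compound given ip in 1% aqueous Tween 80 (10 ml/kg), 30 min before test. Mouse placed singly in glass cylinder (25 cm high, 10 cm diameter) holding 6 cm water at 23–25 °C for 6 min; immobility (floating, only small head-keeping movements) timed over last 4 min. n = 9-10 per group; one-way ANOVA then Dunnett's test.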

Mus musculus [38] = assay: Antidepressant activity in Swiss Albino mouse assessed as immobility time during final 4 mins of 6 mins session at 10 mg/kg administered 30 mins before the test by forced-swimming test; assay type: functional; summary of the method: as §3
Mus musculus [39] = assay: Effect on locomotor activity in Swiss Albino mouse assessed as number of crossings in 6 mins at 5 mg/kg administered 30 mins before the test; assay type: functional
Summary of the method: (§4)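 Male Albino Swiss mice (24–28 g) given compound ip (suspension in 1% aqueous Tween 80, 10 ml/kg). Animals housed singly in plastic cages in a multichannel photobeam activity monitor. Ambulation crossings counted over first 6 min and over 30-min session. n = 9-10/group; one-way ANOVA then Dunnett's test.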

Mus musculus [40] = assay: Effect on locomotor activity in Swiss Albino mouse assessed as number of crossings in 30 mins at 5 mg/kg administered 30 mins before the test; assay type: functional
Summary of the method: (§5)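 Male Albino Swiss mice given compound ip (1% Tween 80, 10 ml/kg) 30 min before placement singly in plastic cages in a multichannel photobeam activity monitor; ambulation crossings counted over the first 6 min and over a 30 min session. n = 9-10 per group; ANOVA then Dunnett's test.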

Mus musculus [41] = assay: Effect on locomotor activity in Swiss Albino mouse assessed as number of crossings in 6 mins at 10 mg/kg administered 30 mins before the test; assay type: functional; summary of the method: as §4
Mus musculus [42] = assay: Effect on locomotor activity in Swiss Albino mouse assessed as number of crossings in 30 mins at 10 mg/kg administered 30 mins before the test; assay type: functional; summary of the method: as §5

SMILES | Activity (Rattus norvegicus [1]) | Activity (Rattus norvegicus [2]) | Activity (Rattus norvegicus [3]) | Activity (Rattus norvegicus [4]) | Activity (Rattus norvegicus [5]) | Activity (Rattus norvegicus [6]) | pKi [7] | pKi (D(2) dopamine receptor) | pKi [8] | pKi [9] | deltaT (Mus musculus [10]) [°C] | deltaT (Mus musculus [12]) [°C] | deltaT (Mus musculus [16]) [°C] | deltaT (Mus musculus [18]) [°C] | deltaT (Mus musculus [22]) [°C] | deltaT (Mus musculus [24]) [°C] | deltaT (Mus musculus [28]) [°C] | deltaT (Mus musculus [30]) [°C] | also measured
O=C1C2=C(CCCC2)C(=O)N1C1CCC(N2CCN(c3cccc(C(F)(F)F)c3)CC2)CC1 (centres undefined) | 1.8 | 2 | 2 | 2.5 | 1.9 | 1.8 | 9.52 | 5.58 | 8.40 | < 5.30 | -0.7 | -0.3 | -1.2 | -1.4 |  |  |  |  | deltaT (Mus musculus [11]): -0.4 °C; deltaT (Mus musculus [13]): 0.1 °C; deltaT (Mus musculus [14]): 0.2 °C; deltaT (Mus musculus [15]): 0.1 °C; deltaT (Mus musculus [17]): -0.4 °C; deltaT (Mus musculus [19]): -0.5 °C
O=C1C2=C(CCCC2)C(=O)N1CCCCN1CCN(c2cccc(C(F)(F)F)c2)CC1 | 2.2 | 2.2 |  | 1.5 | 1.1 |  | 8.23 | < 5.30 | 7.52 | 6.87 |  |  |  |  | 0 | 0 | 0.2 | 0 | Activity (Rattus norvegicus [20]): 1.9; Activity (Rattus norvegicus [21]): 2.3; deltaT (Mus musculus [23]): -1.3 °C; deltaT (Mus musculus [25]): -1.1 °C; deltaT (Mus musculus [26]): -0.6 °C; deltaT (Mus musculus [27]): -0.2 °C; deltaT (Mus musculus [29]): -1.8 °C; deltaT (Mus musculus [31]): -1.3 °C
O=C1C2CC=CCC2C(=O)N1C1CCC(N2CCN(c3cccc(C(F)(F)F)c3)CC2)CC1 (centres undefined) |  | 0.7 | 1.3 |  | 2.1 | 1.9 | 8.82 | 5.33 | 7.37 | 6.47 | -0.4 | -0.1 | -0.7 | -0.4 | -1.1 | -1 | -1.7 | -1.3 | deltaT (Mus musculus [32]): -0.5 °C; deltaT (Mus musculus [33]): -0.3 °C
CC1(C)CC(=O)N(CCCCN2CCN(c3cccc(C(F)(F)F)c3)CC2)C(=O)C1 |  |  |  |  |  |  |  |  | 6.90 | 7.34 |  |  |  |  |  |  |  |  | Activity (Mus musculus [34]): 5.3; Activity (Mus musculus [35]): 6.9; Activity (Mus musculus [36]): 7.6; Activity (Mus musculus [37]): 157.7 s; Activity (Mus musculus [38]): 112.1 s; Activity (Mus musculus [39]): 121.7; Activity (Mus musculus [40]): 730.8; Activity (Mus musculus [41]): 23; Activity (Mus musculus [42]): 265.1
